Counter-ions that a name gives are not always drawn.

These results are taken from ChEMBL document CHEMBL1146201, “Comparison of a SYBR green I-based assay with a histidine-rich protein II enzyme-linked immunosorbent assay for in vitro antimalarial drug efficacy testing and application to clinical isolates” (Antimicrob Agents Chemother, 2007).

Holding throughout (type): functional, organism-based
For experiment [1], the system named is Plasmodium falciparum. The experiment in a line: Growth inhibition after 72 hrs of Plasmodium falciparum 3D7 by HRPII ELISA. The following applies: 3D7, 72 h. In short, it runs like this: (§1)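 Ring-stage cultures (≥70% rings) diluted to 0.5% parasitemia, 2% hematocrit, in RPMI with Albumax I or 10% human serum. Incubated 72 h at 37°C under 5% O2/5% CO2/90% N2 in plates predosed in duplicate with twofold dilutions (chloroquine 3.8–242 nM, quinine 10.8–346 nM, mefloquine 1.1–37.7 nM). Plates were then frozen and thawed. Lysate was assayed by HRPII capture ELISA (IgM capture, HRP detector), A450. IC50/IC90 were derived by nonlinear fitting.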

Experiment [2] relates to Plasmodium falciparum. The experiment in a line: Growth inhibition after 72 hrs of Plasmodium falciparum 3D7 by SYBR green assay. Conditions: 3D7, 72 h. Put shortly: (§2)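 Cultures were set up as for the ELISA arm: 0.5% parasitemia, 2% hematocrit, 72 h at 37°C, 5% O2/5% CO2/90% N2, twofold drug dilutions in duplicate. Plates were frozen at −80°C and thawed 2 h. 100 μl culture was mixed with an equal volume of SYBR green I in lysis buffer (Tris 20 mM pH 7.5, EDTA, saponin, Triton X-100), then held 1 h at RT. Fluorescence was read at 485/535 nm, with an uninfected-RBC background control. IC50/IC90 were derived by nonlinear fitting.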

Experiment [3] deals with Plasmodium falciparum. The experiment can be described thus: Growth inhibition after 72 hrs of Plasmodium falciparum W2 by SYBR green I assay. Conditions: W2, 72 h. In short, it runs like this:
as §2

In experiment [4] the test system is Plasmodium falciparum. The experiment can be described thus: Growth inhibition after 72 hrs of Plasmodium falciparum W2 by HRPII ELISA. Conditions: W2, 72 h. In short, it runs like this:
as §1

Experiment [5] deals with Plasmodium falciparum. The experiment can be described thus: Growth inhibition after 72 hrs of Plasmodium falciparum D6 by SYBR green I assay. The following applies: D6, 72 h. In short, it runs like this:
as §2

For experiment [6], the system named is Plasmodium falciparum. The experiment in a line: Growth inhibition after 72 hrs of Plasmodium falciparum D6 by HRPII ELISA. The following applies: D6, 72 h. In short, it runs like this: as §1
(In general: An ELISA detects its analyte on a solid surface through an enzyme-linked reagent.)

On to `C=CC1CN2CC[C@H]1C[C@H]2[C@H](O)c1ccnc2ccc(OC)cc12` (single isomer, unassigned) [QUININE HYDROCHLORIDE], for which the IC50 in the experiment with Plasmodium falciparum [1] amounted to 5.9 nM; in the experiment with Plasmodium falciparum [2], 6.9 nM; in the experiment on Plasmodium falciparum [3] it was 22.2 nM; in the experiment with Plasmodium falciparum [4], 15.1 nM; in the experiment on Plasmodium falciparum [5], 6.6 nM; in the experiment with Plasmodium falciparum [6] it was 6.7 nM. For the same compound, the IC90 stood at 42.6 nM with Plasmodium falciparum [1]; 63.7 nM in the experiment with Plasmodium falciparum [2]; 116 nM in the experiment on Plasmodium falciparum [3] (read-out: IC90); 128 nM with Plasmodium falciparum [4]; 12.4 nM with Plasmodium falciparum [5]; 13.2 nM in the experiment with Plasmodium falciparum [6].
For the compound `CCN(CC)CCCC(C)Nc1ccnc2cc(Cl)ccc12` (configuration not stated) [CHLOROQUINE PHOSPHATE], the IC90 with Plasmodium falciparum [1] was 33.2 nM; in the experiment with Plasmodium falciparum [2], 26.4 nM; in the experiment on Plasmodium falciparum [3] it was 125 nM; with Plasmodium falciparum [4], 129 nM; in the experiment with Plasmodium falciparum [5] it was 16.1 nM; in the experiment on Plasmodium falciparum [6], 15.8 nM.
Take `O[C@@H](c1cc(C(F)(F)F)nc2c(C(F)(F)F)cccc12)[C@H]1CCCCN1` [MEFLOQUINE HYDROCHLORIDE]: the concentration for half-maximal inhibition (IC50) in the experiment with Plasmodium falciparum [1] was determined as 8.4 nM; in the experiment with Plasmodium falciparum [2] it was 9.4 nM; with Plasmodium falciparum [4], 1.9 nM; with Plasmodium falciparum [5] it was 6.4 nM. In addition, the IC90 in the experiment with Plasmodium falciparum [1] came out at 25.6 nM; in the experiment with Plasmodium falciparum [2] it was 29.8 nM; in the experiment on Plasmodium falciparum [3] (read-out: IC90), 12.2 nM; with Plasmodium falciparum [4], 8 nM; with Plasmodium falciparum [5], 23.3 nM.

The term IC50 denotes the concentration that gives 50% inhibition. Lower therefore signals inhibition by little substance. As a reminder, the IC90 is the point of the concentration-response curve where the effect stands at 90%.
